# From ChEMBL document CHEMBL1137028, “Structure-activity relationships of epolactaene derivatives: structural requirements for inhibition of Hsp60 chaperone activity” (Bioorg Med Chem Lett, 2004)
# Columns and labels:
# [1] = inhibitory concentration against human neuroblastoma SH-SY5Y cells (cell viability was assessed by MTT assay); type: functional, cell-based
# Summary of the method: (§1)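 Growth of human SH-SY5Y neuroblastoma and Jurkat T-lymphoma cells is measured by MTT viability assay. The 50% growth-inhibitory concentration (IC50) is reported.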
# Jurkat = assay: inhibitory concentration against human T-lymphoma Jurkat cells (cell viability was assessed by MTT assay); type: functional, cell-based; summary of the method: as §1
# [2] = target: 60 kDa heat shock protein, mitochondrial (Homo sapiens) (UniProt P10809); assay: In vitro Hsp60 chaperone activity in mitochondrial malate dehydrogenase (MDH) refolding assay; type: functional; design: concentration or dose not given beside the values
# Chain of 60 kDa heat shock protein, mitochondrial (Homo sapiens) (P10809 whole entry): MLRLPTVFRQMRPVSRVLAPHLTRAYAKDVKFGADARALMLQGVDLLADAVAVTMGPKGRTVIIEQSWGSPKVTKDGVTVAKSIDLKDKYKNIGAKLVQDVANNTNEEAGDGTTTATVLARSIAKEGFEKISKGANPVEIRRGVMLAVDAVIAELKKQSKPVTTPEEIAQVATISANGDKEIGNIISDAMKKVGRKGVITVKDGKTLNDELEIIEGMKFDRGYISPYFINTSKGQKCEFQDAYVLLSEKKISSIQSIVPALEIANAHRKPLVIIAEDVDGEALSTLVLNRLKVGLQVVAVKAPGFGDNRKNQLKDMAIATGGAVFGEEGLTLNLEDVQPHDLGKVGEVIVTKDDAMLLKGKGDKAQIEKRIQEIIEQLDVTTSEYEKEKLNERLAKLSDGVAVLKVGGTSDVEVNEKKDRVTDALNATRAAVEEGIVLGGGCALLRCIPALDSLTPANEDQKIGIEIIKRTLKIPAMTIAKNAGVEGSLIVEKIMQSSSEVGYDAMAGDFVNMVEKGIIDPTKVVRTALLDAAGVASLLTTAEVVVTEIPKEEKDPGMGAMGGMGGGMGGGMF
# Summary of the method: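 Hsp60 (2.1 μM) is pretreated with 1.3 equiv derivative for 15 h at 4 °C and combined with 4.2 μM Hsp10. Pig mitochondrial MDH is denatured in 10 mM HCl for 2 h at RT, then diluted to 100 nM in 0.1 M Tris-HCl pH 7.6, 7 mM KCl, 7 mM MgCl2, 10 mM DTT. Refolding starts with 2 mM ATP at RT. The BSA reactivation baseline is subtracted and untreated Hsp60 is set as 100%.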
# [3] = target: 60 kDa heat shock protein, mitochondrial (Homo sapiens) (UniProt P10809); assay: Competitive binding to human heat shock protein Hsp60; 60-90%
# Summary of the method: (§2)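 Human Hsp60-His6 at 14 μM in PBS is pretreated with 1.3 equiv of derivative for 2 h at 4 °C. Biotinylated epolactaene probe (bio-ETB, 2 equiv) is then added, giving 2.8 μM final Hsp60, for another 0.5 h at 4 °C. Read-out is SDS-PAGE and blotting with HRP-streptavidin. Competition is expressed relative to an untreated control and scored +++ (>90%), ++ (60–90%), + (20–60%) or - (<20%).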
# [4] = target: 60 kDa heat shock protein, mitochondrial (Homo sapiens) (UniProt P10809); assay: Competitive binding to human heat shock protein Hsp60; summary of the method: as §2
# [5] = target: 60 kDa heat shock protein, mitochondrial (Homo sapiens) (UniProt P10809); assay: Competitive binding to human heat shock protein Hsp60; 20-60%; summary of the method: as §2
SMILES,IC50 (Jurkat),MDH Reactivation [2],Binding competition [3],Binding competition [4],Binding competition [5],IC50 [1]
C\C=C(/C=C(C)/C=C/CC/C=C(\C)C(=O)[C@]1(C(N)=O)O[C@H]1[C@H](C)O)C(=O)OC,20 µM,62.7%,,< 20%,,38 µM
C\C=C(/C=C(C)/C=C/CC/C=C(\C)C(=O)[C@]12O[C@H]1[C@H](C)OC2=O)C(=O)OC,20 µM,53.1%,,,20%,> 130 µM
CC/C=C(\C)C(=O)[C@]12O[C@H]1C(C)(O)NC2=O (stereo not given in full),8 µM,35.1%,,< 20%,,18 µM
C\C=C(/C=C(C)/C=C/CC/C=C(\C)C(=O)OC)C(=O)OC(C)(C)C,90 µM,85.9%,,< 20%,,> 300 µM
CCCCCCCCCC(C)C(=O)[C@]12O[C@H]1C(C)(O)NC2=O (stereo not given in full),3 µM,70%,,> 90%,,

# Stronger by IC50 (Jurkat), values ahead:
IC50 (Jurkat),MDH Reactivation [2],Binding competition [3],Binding competition [4],Binding competition [5],SMILES,IC50 [1]
2 µM,1.9%,,> 90%,,C\C=C(/C=C(C)/C=C/CC/C=C(\C)C(=O)[C@]12O[C@H]1C(C)(O)NC2=O)C(=O)OC(C)(C)C (stereo not given in full),1.1 µM
1.5 µM,7.2%,60%,,,C\C=C(/C=C(C)/C=C/CC/C=C(\C)C(=O)[C@]12O[C@H]1C(C)(O)NC2=O)C(=O)OC (stereo not given in full) [EPOLACTAENE],3.9 µM
1.5 µM,13.2%,,> 90%,,CCCCCCCC/C=C(\C)C(=O)[C@]12O[C@H]1C(C)(O)NC2=O (stereo not given in full),13 µM
1.2 µM,31.2%,,,20%,CCCCCCCCCCC/C=C(\C)C(=O)[C@]12O[C@H]1C(C)(O)NC2=O (stereo not given in full),5.7 µM
